Laboratory results: ChEMBL document CHEMBL4428026, “Discovery of New Monocarbonyl Ligustrazine-Curcumin Hybrids for Intervention of Drug-Sensitive and Drug-Resistant Lung Cancer” (J Med Chem, 2016)
The source made the active and inactive calls. No cut-off for these calls is given here.

What was measured:
A549 [1] = experiment: Induction of apoptosis in human A549 cells assessed as decrease in Bcl2 expression at 2.1 to 4.2 uM after 24 hrs by Western blot method; format: functional, cell-based
Outline: (§1)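 Cells were plated at 1 × 10^6/well overnight, then treated 24 h with vehicle DMSO (0.1%, v/v) or compound (A549, 2.1 or 4.2 µM; A549/DDP, 0.6 or 1.2 µM). Lysis was at 4 °C. Lysates were run on SDS-PAGE (7.5% gel, 20 µg/lane) and immunoblotted with ECL detection; phospho-Akt Ser473 and phospho-ERK Thr202/Tyr204 were probed. Bands were normalized to GAPDH (TrxR, Trx) or β-actin. Three independent experiments were run.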

[2] = Toxicity in BALB/c nude mouse xenografted with human A549/CDDP cells assessed as body weight at 20 mg/kg, ip administered daily for 15 consecutive days measured on day 1 (reference value: 19.3 +/- 1.55 g); format: organism-based; settings: in vivo
[3] = Acute toxicity in ICR mouse assessed as mortality at 450 mg/kg, ip; format: organism-based; settings: in vivo
Outline: (§2)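 Male and female ICR mice (7 weeks), randomized, 10 per group, given one intraperitoneal dose at 200, 250, 300, 350, 400 or 450 mg/kg. Animals were watched for abnormal behaviour and deaths up to two weeks. Deaths were tallied at 1 h, 4 h, day 3 and days 4-14, with survival on day 14. LD50 was calculated with 95% confidence limits.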

[4] = Acute toxicity in ip dosed ICR mouse assessed as mortality measured up to 2 weeks; format: organism-based; settings: in vivo; outline: as §2
[5] = Acute toxicity in ICR mouse assessed as survival at 400 mg/kg, ip measured on day 14; format: organism-based; settings: in vivo; outline: as §2
A549/CDDP [6] = experiment: Induction of ROS generation in human A549/CDDP cells 0.6 to 1.2 uM after 60 mins by DHE staining-based fluorescence assay in presence of GSH; format: functional, cell-based
[7] = Antiproliferative activity against human LTEP-G2 cells after 72 hrs by MTT assay; format: functional, cell-based
Outline: (§3)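 Cells (A549, A549/DDP, SPC-A-1, LTEP-G-2, non-tumor bronchial epithelial HBE) were exposed in triplicate to vehicle or compound for 72 h. MTT (5 mg/mL in PBS) was then added for 4 h, formazan was dissolved in DMSO, and absorbance was read at 570 nm. IC50 values were derived from viability.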

Thioredoxin reductase = Thioredoxin reductase (Homo sapiens, UniProt Q16881+Q9NNW7+Q86VQ6); experiment: Inhibition of thioredoxin reductase in human A549/CDDP cells by DTNB dye based microplate spectrophotometry; format: cell-based
Outline: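 A549 or A549/DDP cells were treated with varying compound concentrations for 24 h, then harvested, homogenized and centrifuged. Protein (50 µg) was reacted in triplicate with NADPH and DTNB in TE buffer at 37 °C for 1 h, and TNB was read at 412 nm. Activity was taken from a purified-TrxR standard curve, and IC50 was derived.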

A549/CDDP [8] = experiment: Decrease in Trx expression in human A549/CDDP cells at 0.6 to 1.2 uM after 24 hrs by Western blot method; format: functional, cell-based; outline: as §1
A549 [9] = experiment: Antiproliferative activity against human A549 cells after 72 hrs by MTT assay; format: functional, cell-based; settings: A549, 72 h; outline: as §3
[10] = biological target: ATP-dependent translocase ABCB1 (Homo sapiens, UniProt P08183); experiment: Inhibition of P-gp in human A549/CDDP cells assessed as accumulation of rhodamine 123 at 0.03 to 1.2 uM by flow cytometry; format: cell-based
Outline: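 A549/DDP cells were treated with compound (0.03-1.2 µM), with verapamil as the reference P-gp inhibitor. Intracellular rhodamine 123 accumulation was measured by flow cytometry.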

A549/CDDP [11] = experiment: Decrease in P-gp mRNA level in human A549/CDDP cells at 0.6 to 1.2 uM after 24 hrs by RT-PCR method; format: functional, cell-based
Outline: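 A549/DDP cells (1 × 10^6) were treated with vehicle or 0.6 or 1.2 µM compound for 24 h. Total RNA was reverse-transcribed with oligo dT primers. ABCB1 transcripts were quantified by real-time RT-PCR relative to GAPDH and expressed as fold of the 0.1% DMSO control. Three independent experiments were run.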

[12] = Acute toxicity in ICR mouse assessed as survival at 200 mg/kg, ip measured on day 14; format: organism-based; settings: in vivo; outline: as §2
A549 [13] = experiment: Effect on NFkappaB expression in human A549 cells at 2.1 to 4.2 uM after 24 hrs by Western blot method; format: functional, cell-based; outline: as §1
A549 [14] = experiment: Inhibition of ERK phosphorylation in human A549 cells at 2.1 to 4.2 uM after 24 hrs by Western blot method; format: cell-based; outline: as §1
A549/CDDP [15] = experiment: Induction of apoptosis in human A549/CDDP cells at 0.6 to 1.2 uM after 24 hrs by annexin V-FITC/propidium iodide staining-based flow cytometry; format: functional, cell-based
Outline: (§4)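 Cells were seeded at 1 × 10^5/well and treated 24 h with DMSO (1%) or compound. They were then washed in PBS, stained with FITC-Annexin V and propidium iodide, and apoptotic fractions were quantified by flow cytometry.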

[16] = Acute toxicity in ICR mouse assessed as mortality at 200 to 450 mg/kg, ip measured on day 4 to 14 post treatment; format: organism-based; settings: in vivo; outline: as §2
A549 [17] = experiment: Decrease in Trx expression in human A549 cells at 2.1 to 4.2 uM after 24 hrs by Western blot method; format: functional, cell-based; outline: as §1
[18] = Antiproliferative activity against human SPC-A1 cells after 72 hrs by MTT assay; format: functional, cell-based; settings: SPCA1, 72 h; outline: as §3
A549/CDDP [19] = experiment: Anticancer activity against human A549/CDDP cells xenografted in BALB/c nude mouse assessed as tumor growth inhibition at 40 mg/kg, ip administered daily for 15 consecutive days measured every 3 days; format: functional; settings: 15 days, read-out: TGI
Outline: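 Both sexes of athymic BALB/c nude mice (4-5 weeks) were inoculated subcutaneously with A549/DDP cells (1 × 10^7/mouse). Once tumors reached 180-200 mm3, mice were randomized (n = 8). They received ip dosing daily for 15 consecutive days, with vehicle PBS/DMSO/cremophor-EL (8:1:1). Tumors were measured by caliper and volume was taken as width2 × length/2. Growth inhibition was taken from tumor weight (w/w).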

[20] = Cytotoxicity against NHBE cells after 72 hrs by MTT assay; format: cell-based; settings: Homo sapiens; outline: as §3
A549/CDDP [21] = experiment: Decrease in TrxR expression in human A549/CDDP cells at 0.6 to 1.2 uM after 24 hrs by Western blot method; format: functional, cell-based; outline: as §1
A549/CDDP [22] = experiment: Inhibition of NFkappaB phosphorylation in human A549/CDDP cells at 0.6 to 1.2 uM after 24 hrs by Western blot method; format: cell-based; outline: as §1
A549/CDDP [23] = experiment: Induction of apoptosis in human A549/CDDP cells assessed as increase in cleaved PARP level at 0.6 to 1.2 uM after 24 hrs by Western blot method; format: functional, cell-based; outline: as §1
A549 [24] = experiment: Induction of apoptosis in human A549 cells at 2.1 to 4.2 uM after 24 hrs by annexin V-FITC/propidium iodide staining-based flow cytometry; format: functional, cell-based; outline: as §4
A549 [25] = experiment: Induction of ROS generation in human A549 cells 2.1 to 4.2 uM after 60 mins by DHE staining-based fluorescence assay in presence of NAC; format: functional, cell-based
A549 [26] = experiment: Induction of apoptosis in human A549 cells assessed as increase in Bax to Bcl2 ratio at 2.1 to 4.2 uM after 24 hrs by Western blot method; format: functional, cell-based; outline: as §1

Chain of ATP-dependent translocase ABCB1 (P08183 whole entry): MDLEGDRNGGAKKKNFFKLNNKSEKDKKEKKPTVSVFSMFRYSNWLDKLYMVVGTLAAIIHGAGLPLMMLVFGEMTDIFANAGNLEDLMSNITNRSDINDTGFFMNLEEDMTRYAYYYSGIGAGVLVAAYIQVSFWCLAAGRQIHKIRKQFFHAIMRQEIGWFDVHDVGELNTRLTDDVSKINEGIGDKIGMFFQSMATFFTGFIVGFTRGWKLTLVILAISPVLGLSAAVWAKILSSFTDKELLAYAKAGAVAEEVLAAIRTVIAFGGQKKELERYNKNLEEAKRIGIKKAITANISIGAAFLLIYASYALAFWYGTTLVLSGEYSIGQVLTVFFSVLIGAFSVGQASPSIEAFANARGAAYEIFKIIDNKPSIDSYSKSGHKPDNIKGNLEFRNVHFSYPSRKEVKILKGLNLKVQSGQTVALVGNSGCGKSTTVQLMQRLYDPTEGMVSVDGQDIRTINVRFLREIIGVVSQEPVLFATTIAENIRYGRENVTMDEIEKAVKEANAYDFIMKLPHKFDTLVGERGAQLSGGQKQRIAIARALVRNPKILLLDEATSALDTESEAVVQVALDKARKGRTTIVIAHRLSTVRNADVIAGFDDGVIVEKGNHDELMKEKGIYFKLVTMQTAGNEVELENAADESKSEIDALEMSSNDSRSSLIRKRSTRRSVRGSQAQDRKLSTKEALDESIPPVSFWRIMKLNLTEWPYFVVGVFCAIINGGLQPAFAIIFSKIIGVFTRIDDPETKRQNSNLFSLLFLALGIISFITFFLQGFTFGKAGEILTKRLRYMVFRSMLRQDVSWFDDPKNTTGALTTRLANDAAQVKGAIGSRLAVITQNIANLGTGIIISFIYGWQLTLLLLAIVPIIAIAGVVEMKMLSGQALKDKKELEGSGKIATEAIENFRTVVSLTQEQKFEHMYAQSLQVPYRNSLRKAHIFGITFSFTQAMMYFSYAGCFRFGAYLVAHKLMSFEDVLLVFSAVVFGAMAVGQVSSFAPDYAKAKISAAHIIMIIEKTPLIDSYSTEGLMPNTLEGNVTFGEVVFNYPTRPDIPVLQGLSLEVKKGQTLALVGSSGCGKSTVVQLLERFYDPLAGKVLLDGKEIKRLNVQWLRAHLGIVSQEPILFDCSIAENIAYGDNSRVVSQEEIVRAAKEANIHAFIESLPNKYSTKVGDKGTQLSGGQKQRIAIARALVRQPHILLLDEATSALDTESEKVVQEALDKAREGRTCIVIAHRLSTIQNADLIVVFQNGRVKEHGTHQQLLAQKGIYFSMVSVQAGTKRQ

COc1cc(/C=C/C(=O)/C=C/c2nc(C)c(C)nc2C)ccc1O
Activity (A549 [1]): Active
Activity [2]: 18.3 g
Activity [3]: Toxic
LD50 at 336 h [4]: 285 mg/kg
survival at 14 day [5]: 10%
Activity (A549/CDDP [6]): inactive
IC50 [7]: 2.88 µM
IC50 (Thioredoxin reductase): 1.22 µM
Activity (A549/CDDP [8]): Active
IC50 (A549 [9]): 2.19 µM
inhibition (INH) [10]: Active
Activity (A549/CDDP [11]): Active
survival at 14 day [12]: 90%
Activity (A549 [13]): inactive
inhibition (A549 [14]): Active
Activity (A549/CDDP [15]): Active
Activity [16]: Non-Toxic
Activity (A549 [17]): Active
IC50 [18]: 3.12 µM
inhibition in vivo at 40 mg/kg (A549/CDDP [19]): 67%
IC50 [20]: 21.3 µM
Activity (A549/CDDP [21]): Active
inhibition (A549/CDDP [22]): Active
Activity (A549/CDDP [23]): Active
Activity (A549 [24]): Active
Activity (A549 [25]): inactive
Activity (A549 [26]): Active
